From ChEMBL document CHEMBL2086341, “COX inhibitors Indomethacin and Sulindac derivatives as antiproliferative agents: synthesis, biological evaluation, and mechanism investigation” (Eur J Med Chem, 2012)
The source made the active and inactive calls. No cut-off for these calls is given here.

Columns and labels:
HT-29 = experiment: Antiproliferative activity against human HT-29 cells after 72 hrs by MTT assay; format: functional, cell-based
Procedure, shortened: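 HT29 colon cells grown in RPMI 1640 with 10% FBS, 2 mmol/l glutamine, 1 mmol/l pyruvate and penicillin-streptomycin at 37 °C, 5% CO2. Cells seeded at 4000/well and attached for 24 h. Treated 72 h with 1000 to 0.32 µM (5-fold dilutions), final DMSO <0.1%; DMSO vehicle controls. MTT 0.5 mg/ml for 2 h, solubilized in DMSO, A570 read. Run in quadruplicate.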

[1] = Solubility of the compound in RPMI 1640 cell culture medium; format: physicochemical
Bos taurus [2] = species on record: Bos taurus; experiment: Induction of bovine tubulin polymerization at 5 uM using microtubule-associated protein rich tubulin measured for 20 mins by spectrophotometry
Procedure, shortened: (§1)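 Bovine brain MAP-rich tubulin at 2 mg/ml in 80 mM PIPES pH 6.9, 2 mM MgCl2, 0.5 mM EGTA, 5% glycerol. Mixed with compound in DMSO or DMSO control at 37 °C. Polymerization started with GTP (2 µl of 1 mM stock) and followed as absorbance at 340 nm over 20 min.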

[3] = Antiproliferative activity against human MDA468 cells after 72 hrs by MTT assay; format: functional, cell-based; conditions: MDA-MB-468, 72 h
NCI-H292 = experiment: Antiproliferative activity against human NCI-H292 cells after 72 hrs by MTT assay; format: functional, cell-based; conditions: NCI-H292, 72 h
Bos taurus [4] = species on record: Bos taurus; experiment: Inhibition of bovine tubulin polymerization using microtubule-associated protein rich tubulin measured for 20 mins by spectrophotometry; procedure, shortened: as §1
SK-BR-3 = experiment: Antiproliferative activity against human SKBR3 cells after 72 hrs by MTT assay; format: functional, cell-based; conditions: SK-BR-3, 72 h
MCF7 = experiment: Antiproliferative activity against human MCF7 cells after 72 hrs by MTT assay; format: functional, cell-based; conditions: MCF7, 72 h
Bos taurus [5] = species on record: Bos taurus; experiment: Inhibition of bovine tubulin polymerization at 25 uM using microtubule-associated protein rich tubulin measured for 20 mins by spectrophotometry; procedure, shortened: as §1
Bos taurus [6] = species on record: Bos taurus; experiment: Inhibition of bovine tubulin polymerization at 10 uM using microtubule-associated protein rich tubulin at 10 mins by spectrophotometry relative to control; procedure, shortened: as §1
IMR-90 = experiment: Cytotoxicity against human IMR90 cells after 72 hrs by MTT assay; format: cell-based; conditions: IMR-90, 72 h
Bos taurus [7] = species on record: Bos taurus; experiment: Inhibition of bovine tubulin polymerization at 8 uM using microtubule-associated protein rich tubulin at 10 mins by spectrophotometry relative to control; procedure, shortened: as §1
Bos taurus [8] = species on record: Bos taurus; experiment: Induction of bovine tubulin polymerization at 2 uM using microtubule-associated protein rich tubulin measured for 20 mins by spectrophotometry; procedure, shortened: as §1
NCI-H522 = experiment: Antiproliferative activity against human NCI-H522 cells after 72 hrs by MTT assay; format: functional, cell-based; conditions: NCI-H522, 72 h
[9] = Homo sapiens, HT-29, 72 h, read-out: IC50

IC50 (HT-29; [9]) | SMILES | also measured
140 µM | COc1cc(/C=C2/C(C)=C(CC(=O)NCCN(C)C)c3cc(F)ccc32)cc(OC)c1OC | 
20 µM | CC1=C(CC(=O)NCCN(C)C)c2cc(F)ccc2/C1=C\c1ccc(Br)cc1 | 
1190 µM | COc1cccc(NC(=O)Cc2c(C)n(C(=O)c3ccc(Cl)cc3)c3ccc(OC)cc23)c1 | 
277 µM | COc1ccc2c(c1)c(CC(=O)NCCN1CCCCC1)c(C)n2C(=O)c1ccc(Cl)cc1 | 
2.7 µM | COc1ccc2c(c1)c(CC(=O)NCCN(C)C)c(C)n2C(=O)c1cc(OC)c(OC)c(OC)c1 | Activity (Bos taurus [2]): Active; IC50 [3]: 2.87 µM; IC50 (NCI-H292): 0.51 µM; inhibition (Bos taurus [4]): Dose-dependent effect; IC50 (SK-BR-3): 4.63 µM; IC50 (MCF7): 0.9 µM; inhibition (Bos taurus [5]): Active; inhibition (Bos taurus [6]): 56%; IC50 (IMR-90): 17.2 µM; inhibition (Bos taurus [7]): 20%; Activity (Bos taurus [8]): Active; IC50 (NCI-H522): 3 µM
2540 µM | COc1ccc(NC(=O)CC2=C(C)/C(=C/c3ccc([S+](C)[O-])cc3)c3ccc(F)cc32)cc1 (stereo not drawn) | 
1120 µM | COc1ccc2c(c1)c(CC(=O)Nc1ccccc1OC)c(C)n2C(=O)c1ccc(Cl)cc1 | 
68 µM | COc1ccc2c(c1)c(CC(=O)Nc1ccc(Cl)cc1)c(C)n2C(=O)c1ccc(Cl)cc1 | 
1330 µM | CCCCCCNC(=O)Cc1c(C)n(C(=O)c2ccc(Cl)cc2)c2ccc(OC)cc12 | 
47 µM | CC1=C(CC(=O)NCCN(C)C)c2cc(F)ccc2/C1=C\c1ccc([S+](C)[O-])cc1 (stereo not drawn) | 
124 µM | CCCCNC(=O)CC1=C(C)/C(=C/c2ccc([S+](C)[O-])cc2)c2ccc(F)cc21 (stereo not drawn) | 
465 µM | CC1=C(CC(=O)NCCCN(C)C)c2cc(F)ccc2/C1=C\c1ccc([S+](C)[O-])cc1 (stereo not drawn) | 
52 µM | COc1ccc2c(c1)c(CC(=O)Nc1ccc(I)cc1)c(C)n2C(=O)c1ccc(Cl)cc1 | 
1430 µM | CC1=C(CC(=O)NCCC(C)C)c2cc(F)ccc2/C1=C\c1ccc([S+](C)[O-])cc1 (stereo not drawn) | 
1700 µM | CC1=C(CC(=O)Nc2ccc(Cl)cc2)c2cc(F)ccc2/C1=C\c1ccc([S+](C)[O-])cc1 (stereo not drawn) | 

Continued, compound first:

SMILES | IC50 (HT-29; [9]) | also measured
COc1ccc2c(c1)c(CC(=O)NCCN1CCOCC1)c(C)n2C(=O)c1ccc(OC)c(OC)c1 |  | IC50 (HT-29; ht-29): ND(Insoluble); solubility [1]: Insoluble
CC1=C(CC(=O)NCCN(C)C)c2cc(F)ccc2/C1=C\c1ccc(Cl)cc1 | 12.4 µM | 
COc1ccc2c(c1)c(CC(=O)NCCN(C)C)c(C)n2C(=O)c1ccc2ccccc2c1 | 29 µM | 
COc1ccc2c(c1)c(CC(=O)NCCCCCNC(=O)Cc1c(C)n(C(=O)c3ccc(Cl)cc3)c3ccc(OC)cc13)c(C)n2C(=O)c1ccc(Cl)cc1 | 110 µM | 
CC1=C(CC(=O)NCCN(C)C)c2cc(F)ccc2/C1=C\c1ccc2ccccc2c1 | 271 µM | 
CC1=C(CC(=O)O)c2cc(F)ccc2/C1=C\c1ccc([S+](C)[O-])cc1 (stereo not drawn) [SULINDAC] | 1730 µM | 
COc1ccc2c(c1)c(CC(=O)NCCN(C)C)c(C)n2C(=O)c1ccc(OC)c(OC)c1 | 44 µM | 
CSc1ccc(/C=C2/C(C)=C(CC(=O)NCCN(C)C)c3cc(F)ccc32)cc1 | 11.3 µM | 
CC1=C(CC(=O)Nc2ccc(C#N)cc2)c2cc(F)ccc2/C1=C\c1ccc([S+](C)[O-])cc1 (stereo not drawn) | 2580 µM | 
COc1ccc2c(c1)c(CC(=O)NCCN1CCCC1)c(C)n2C(=O)c1cc(OC)c(OC)c(OC)c1 | 34 µM | 
COc1ccc2c(c1)c(CC(=O)NCc1ccc(CNC(=O)Cc3c(C)n(C(=O)c4ccc(Cl)cc4)c4ccc(OC)cc34)cc1)c(C)n2C(=O)c1ccc(Cl)cc1 |  | IC50 (HT-29; ht-29): ND(Insoluble); solubility [1]: Insoluble
CCCCCCCCNC(=O)CC1=C(C)/C(=C/c2ccc([S+](C)[O-])cc2)c2ccc(F)cc21 (stereo not drawn) | 307 µM | 
CC1=C(CC(=O)NCCN2CCCC2)c2cc(F)ccc2/C1=C\c1ccc([S+](C)[O-])cc1 (stereo not drawn) | 52 µM | 
COc1ccc2c(c1)c(CC(=O)NCCN(C)C)c(C)n2C(=O)c1ccc(Cl)cc1 | 170 µM | 
CCCCCC(C)NC(=O)CC1=C(C)/C(=C/c2ccc([S+](C)[O-])cc2)c2ccc(F)cc21 (stereo not drawn) | 2140 µM | 
COc1ccc2c(c1)c(CC(=O)NCCN1CCOCC1)c(C)n2C(=O)c1ccc(Br)cc1 |  | IC50 (HT-29; ht-29): ND(Insoluble); solubility [1]: Insoluble
COc1ccc2c(c1)c(CC(=O)O)c(C)n2C(=O)c1ccc(Cl)cc1 [INDOMETHACIN] | 1050 µM | 
COc1ccc2c(c1)c(CC(=O)NCCN(C)C)c(C)n2S(=O)(=O)c1ccccc1 | 7.7 µM | IC50 [3]: 15.9 µM; IC50 (NCI-H292): 4.85 µM; IC50 (SK-BR-3): 6.39 µM; IC50 (MCF7): 4.88 µM; inhibition (Bos taurus [5]): Active; IC50 (IMR-90): 18.7 µM; IC50 (NCI-H522): 14.1 µM
COc1ccc(/C=C2/C(C)=C(CC(=O)NCCN(C)C)c3cc(F)ccc32)cc1 | 20 µM | 
COc1ccc2c(c1)c(CC(=O)NCCN(C)C)c(C)n2C(=O)c1ccc(Br)cc1 | 13.5 µM | IC50 [3]: 2.91 µM; IC50 (NCI-H292): 3.47 µM; IC50 (SK-BR-3): 4.81 µM; IC50 (MCF7): 9.53 µM; inhibition (Bos taurus [5]): Active; IC50 (IMR-90): 41.7 µM; IC50 (NCI-H522): 10.6 µM
COc1ccc2c(c1)c(CC(=O)NCCN1CCCC1)c(C)n2C(=O)c1ccc(Cl)cc1 | 38 µM | 
COc1ccc(C(=O)n2c(C)c(CC(=O)NCCN(C)C)c3cc(OC)ccc32)cc1 | 17.8 µM | 
CCCCCCNC(=O)CC1=C(C)/C(=C/c2ccc([S+](C)[O-])cc2)c2ccc(F)cc21 (stereo not drawn) | 53 µM | 
COc1ccc2c(c1)c(CC(=O)NCCN1CCOCC1)c(C)n2C(=O)c1cc(OC)c(OC)c(OC)c1 | 611 µM | 
